An excerpt weighted towards active compounds, which were near 1.5% of everything screened.
INS-1E GSIS act = GLuc luminescence reporter in INS-1E cells, primary screen for activators of glucose-dependent secretion of insulin; activation, % at 16.6 µM; INS-1E GLuc reporter insulin secretion, 2-3 h; AID 743287; hit rate 0.61% among 370,000;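 active = lowest replicate activation of at least 40%, so every replicate reaches that level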;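 note: 0% = median of neutral control wells and 100% = median of IBMX positive control wells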
PDI turbidity = blocks human protein disulfide isomerase activity; PDI insulin aggregation turbidity, A650, 90 min; P07237; inhibition, % at 10 µM; AID 588391; hit rate 0.052% among 350,000;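 active = mean inhibition across replicates of 30% or more, whatever share of single replicates reach that level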
Target sequence (P07237 whole entry, looked up): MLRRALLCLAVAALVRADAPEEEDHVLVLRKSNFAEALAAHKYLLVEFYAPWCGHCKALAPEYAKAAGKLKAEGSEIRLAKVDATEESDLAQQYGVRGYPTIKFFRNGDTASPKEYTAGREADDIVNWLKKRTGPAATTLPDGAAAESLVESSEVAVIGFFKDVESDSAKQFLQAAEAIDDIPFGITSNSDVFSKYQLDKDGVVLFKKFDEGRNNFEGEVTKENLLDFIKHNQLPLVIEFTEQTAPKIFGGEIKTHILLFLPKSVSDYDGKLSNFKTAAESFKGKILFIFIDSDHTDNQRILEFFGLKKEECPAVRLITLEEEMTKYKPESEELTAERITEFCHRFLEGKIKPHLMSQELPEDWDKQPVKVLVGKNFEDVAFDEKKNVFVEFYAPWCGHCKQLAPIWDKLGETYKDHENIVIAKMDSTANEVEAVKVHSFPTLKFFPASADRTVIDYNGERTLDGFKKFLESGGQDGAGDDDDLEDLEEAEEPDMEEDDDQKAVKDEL
ERp5 block = ERp5 (human) disulfide isomerase inhibition | AID 651711 | ERp5 insulin aggregation, absorbance 650 nm, 90 min | Q15084 | hit rate 0.05% among 350,000 | inhibition, % at 9.99 µM;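 active = mean replicate inhibition above about 25%, with every replicate also reaching it, limit read from the data, passing the limit was not always enough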
S100A4 inh HTS = blocks human S100A4 binding to myosin IIA peptide; P26447; S100A4/TAMRA-MyoIIA peptide fluorescence polarization; inhibition, % at 10.7 µM; hit rate 0.14% among 360,000; AID 652163;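 active = mean inhibition of at least 70% across replicates, with every replicate also reaching that level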
Target sequence (P26447 whole entry, looked up): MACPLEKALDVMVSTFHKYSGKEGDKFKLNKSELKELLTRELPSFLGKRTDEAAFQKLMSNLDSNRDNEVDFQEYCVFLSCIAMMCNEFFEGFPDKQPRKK
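Test system – S100A4 monomer (human) · Compound – single-point compound testing · Schedule – 5 min incubation before reading · Probe or stimulus – TAMRA-labelled myosin IIA heavy-chain peptide probe, 5 nM · Benchmarks – neutral control DMSO, positive control TFP · Medium – Calcium-containing HEPES buffer, pH 7.2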
SIRT5 block = inhibitors of human sirtuin-5 desuccinylase; inhibition, % at 15 µM; Q9NXA8; hit rate 1.1% among 330,000; Purified SirT5, succinyl-peptide AMC, trypsin-coupled fluorescence; in the data active = inhibition above about 15%
Starred values were filed as active, the others as inactive; . = no result shown; ! = a repeat was not active.

SMILES | INS-1E GSIS act | PDI turbidity | ERp5 block | S100A4 inh HTS | SIRT5 block
CCC(=O)N1C[C@H]2[C@@H](c3ccccc31)[C@H](CO)N2Cc1cc(F)ccc1F | -2 | . | -7 | 4 | 16*
CCCNC(=O)N1[C@H](C#N)[C@H](c2ccc(-c3cccnc3)cc2)[C@H]1CO | 4 | . | 3 | 7 | 1
O=C(O)CCC(=O)Nc1cccc(C(=O)Nc2cccc(Cl)c2)c1 | . | 12 | . | . | .
COc1ccc(-c2cnc3c(c2)C(=O)N([C@@H](C)CO)C[C@H](C)[C@@H](CN(C)C)O3)cc1 | 12 | . | -2 | -42 | 2
COC(=O)c1ccc(CN2CC(=O)N3[C@H](CO)[C@H](c4ccc(-c5ccccc5)cc4)[C@@H]3C2)cc1 | -25 | . | . | . | .
CC(C)Cc1cc(C(=O)N2CCC(N3CCC(C(=O)NC4CC4)CC3)CC2)n[nH]1 | 14 | -5 | 7 | -9 | 17*
CC(C)CC#Cc1ccc2c(c1)O[C@@H](CN(C)C(=O)c1ccccc1)[C@H](C)CN([C@H](C)CO)S2(=O)=O | -19 | . | 4 | 5 | 11
Cc1cc(C)nc(N/N=C/c2ccccc2)n1 | 9 | -1 | 1 | 6 | 2
Cc1ccc(C(=O)C=Cc2ccc3c(c2)OCO3)c(C)c1 | -34 | 13 | 10 | -2 | .
CONc1nc(NC(C)(C)C)nc(OCC#N)n1 | 65* | -1 | -1 | -3 | 1
COc1ccc(OCC(=O)Nc2ccc(NC(=O)c3cccs3)cc2)cc1 | 3 | -6 | 2 | -2 | 102*
C=CCN=c1sc(C(=O)OC)cc(=O)n1CC=C | 50* | -2 | . | . | .
Cc1cccc(S(=O)(=O)N2C[C@@H]3N[C@H](C2)C3c2ccc(-c3ccccc3F)cc2)c1 (stereo partly drawn) | 81*! | . | 0 | 3 | 2
COc1ccc2c3c(n(C)c2c1)[C@@H](CO)N(C(=O)C1CCOCC1)CC31CCN(C(=O)c2ccncc2)CC1 | -11 | . | . | . | .
C[C@@H]1CN([C@@H](C)CO)C(=O)c2cc(C#C[C@@H](C)O)cnc2O[C@H]1CN(C)C(=O)Cc1ccncc1 | 13 | . | 0 | 87* | 1
COc1ccc(S(=O)(=O)N(C)C[C@@H]2OCCCC[C@@H](C)Oc3ccc(NS(=O)(=O)c4ccc(F)cc4)cc3C(=O)N([C@@H](C)CO)C[C@H]2C)cc1 | -16 | . | -1 | -20 | 21*
CCC(C)(C)NC(=O)Cn1c(=O)oc2cc(S(=O)(=O)N3CC(C)CC(C)C3)ccc21 (stereo not drawn) | 15 | 9 | -7 | -2 | -2
O=C(Nc1cc(C(=O)Nc2ccccc2C(=O)O)cc(C(=O)Nc2ccccc2C(=O)O)c1)c1ccccc1 | 5 | -25 | 0 | -6 | 25*
COc1ccc(S(=O)(=O)Nc2ccc3c(c2)C(=O)N([C@H](C)CO)C[C@H](C)[C@H](CN(C)S(=O)(=O)c2ccccc2)O3)cc1 | -10 | . | 11 | 1 | 2
COc1ccc(C#Cc2c(-c3ccc(OC)cc3)oc3ccc(-c4ccc(OC)cc4)cc23)cc1 | 14 | 1 | -3 | -1 | -2
CO[C@H]1CN(C)C(=O)c2cc(NC(=O)C3CCC3)ccc2OC[C@@H](C)N(Cc2ccccn2)C[C@@H]1C | 15 | . | -1 | 0 | 2
COc1ccc(NC(=O)N2CCCCN3[C@H](CO)[C@@H](c4ccc(-c5ccccc5F)cc4)[C@@H]3C2)cc1 | -14 | . | 0 | -23 | 18*
C[C@H](CO)N1C[C@H](C)[C@@H](CN(C)C(=O)C2CCC2)Oc2ncc(Br)cc2C1=O | 7 | . | . | . | .
NS(=O)(=O)c1ccc(NC(=O)Nc2ccc(S(N)(=O)=O)cc2)cc1 | 6 | 1 | 1 | -4 | 15*
COc1ccc(CN(C)C[C@@H]2Oc3ccc(NC(=O)CCC(F)(F)F)cc3C(=O)N([C@H](C)CO)C[C@H]2C)cc1 | -3 | . | 3 | -3 | 29*
SMILES | INS-1E GSIS act | PDI turbidity | ERp5 block | S100A4 inh HTS | SIRT5 block
CC(C)(C)c1ccc(C#C[C@@H]2C=C[C@H]3OC(=O)CC/C=C/CCC(=O)OC[C@H]3O2)cc1 | 95* | . | -6 | -3 | .
Cc1cc(C)nc(N2CCC(C(=O)NCCc3ccc(F)cc3)CC2)n1 | -4 | 7 | 1 | -1 | -2
Cc1cc(C)c(C#N)c(SCC(=O)c2ccccc2)n1 | 3 | -9 | -3 | 1 | -4
COc1ccc(Cl)cc1NC(=O)c1cccc(NC(=O)CCC(=O)O)c1 | 1 | -11 | -2 | -5 | 19*
CCCCc1c(-c2ccccc2OC)ncn1CCc1ccccc1 | 46* | . | 3 | -6 | 10
CCC(C)(C)c1ccc(OCCCC[n+]2ccc(C)cc2)c(C(C)(C)CC)c1 | 560* | . | . | . | .
CN(C)C(=O)C[C@H]1CC[C@@H]2[C@H](COC[C@@H](O)CN2C(=O)c2ccncc2)O1 | 6 | . | -3 | -3 | 16*
Cc1cccc(C(=O)NNC(=O)c2ccc(-c3ccccc3)cc2)c1 | 99* | -3 | . | . | .
COc1ccc(/C=C2\SC(=NCc3ccccc3)N(Cc3ccccc3)C2=O)cc1OC | 16 | -1 | . | . | .
CCCCCCCCCCCCCCCC[n+]1ccc(/C=N/O)cc1 | 47* | 1 | 13 | -2 | -4
CCOC(=O)[C@@H]1[C@H]2COc3cc(OC)ccc3[C@@H]2N2C(=O)N(c3cccc(Cl)c3)C(=O)[C@]12C | . | 1 | . | . | .
Cc1cc(Br)ccc1SCC(=O)OCC(O)=C(C#N)c1nc2ccccc2[nH]1 | 15 | -2 | 1 | 12 | .
O=C(C[C@@H]1C=C[C@@H](NC(=O)Nc2ccc3c(c2)OCO3)[C@H](CO)O1)NCc1ccc(F)cc1 | -11 | . | 1 | -9 | 0
CCN1CCN(C(=O)C(=O)c2cn(CC(=O)N(CC)CC)c3ccccc23)CC1 | -2 | 6 | -9 | 0 | 0
Nn1c(C2CCC2)nc2cc(Cl)ccc2c1=O | 18 | -21 | 0 | -8 | 18*
Cc1noc(C)c1S(=O)(=O)Nc1ccc2c(c1)C(=O)N([C@H](C)CO)C[C@H](C)[C@H](CN(C)Cc1ccc3c(c1)OCO3)O2 | -2 | . | 4 | -3 | 4
C[C@H](CO)N1C[C@H](C)[C@@H](CN(C)CC2CCCCC2)Oc2c(NC(=O)CCCCCC(=O)Nc3ccccc3N)cccc2C1=O | -10 | . | -1 | 1 | 19*

Screens from PubChem BioAssay.
